Source: PubChem BioAssay (several laboratories)
Most compounds without a hit are left out; they make up all but 2.8% or so of the library.
NPY2 pot ag: potentiators or agonists of human neuropeptide Y receptor Y2; AID 1359; P49146; 220,000 compounds, 0.45% hits; activation, % at 3.6 µM; cells expressing NPY-Y2, potentiator/agonist read-out; in the data active = activation above about 27%;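 note: cells stimulated with NPY near EC25 plus isoproterenol at EC100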
Target sequence (P49146 whole entry, looked up): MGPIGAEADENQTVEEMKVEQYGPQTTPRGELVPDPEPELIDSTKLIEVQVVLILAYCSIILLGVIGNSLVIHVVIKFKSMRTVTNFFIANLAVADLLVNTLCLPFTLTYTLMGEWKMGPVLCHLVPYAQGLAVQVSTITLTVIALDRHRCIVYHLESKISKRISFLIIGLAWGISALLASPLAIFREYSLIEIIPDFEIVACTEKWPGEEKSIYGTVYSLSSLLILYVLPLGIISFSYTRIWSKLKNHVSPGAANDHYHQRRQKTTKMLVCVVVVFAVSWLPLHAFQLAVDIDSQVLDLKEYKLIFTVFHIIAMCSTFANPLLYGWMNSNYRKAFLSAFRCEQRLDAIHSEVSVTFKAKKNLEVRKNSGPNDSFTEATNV
PGE2 EP2 inh: inhibitors of human EP2 prostaglandin E2 receptor; C6 glioma cells expressing human EP2, cAMP TR-FRET; cells stimulated with saturating PGE2; inhibition, % at 25 µM; 260,000 compounds, 0.52% hits; AID 1422;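 active = percent inhibition above 40 after rounding to a whole number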;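 note: rat C6 glioma host cells with rolipram phosphodiesterase inhibitor present; the protocol text gives 20 µM as final concentration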
NPY-Y1 PAM-ag: potentiators or agonists of human neuropeptide Y receptor Y1 | P25929 | NPY-Y1 expressing cells, potentiator/agonist activation | activation, % at 3.6 µM | 220,000 compounds, 0.37% hits; in the data active = activation above about 33%, passing the limit was not always enough;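 note: cells stimulated with NPY at EC10 then isoproterenol at EC100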
Target sequence (P25929 whole entry, looked up): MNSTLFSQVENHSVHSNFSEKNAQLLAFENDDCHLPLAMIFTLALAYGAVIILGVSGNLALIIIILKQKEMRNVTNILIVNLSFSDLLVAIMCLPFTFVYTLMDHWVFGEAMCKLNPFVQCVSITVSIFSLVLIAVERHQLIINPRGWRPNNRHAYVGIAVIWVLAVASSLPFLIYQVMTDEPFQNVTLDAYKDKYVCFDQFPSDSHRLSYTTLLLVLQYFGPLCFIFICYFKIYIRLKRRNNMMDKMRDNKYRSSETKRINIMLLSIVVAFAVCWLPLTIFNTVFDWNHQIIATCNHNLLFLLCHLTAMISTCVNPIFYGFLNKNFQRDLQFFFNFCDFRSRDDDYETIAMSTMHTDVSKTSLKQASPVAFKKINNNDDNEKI
EP2 mod: EP2 receptor (human) modulation; AID 940; P43116; EP2-expressing cells, cAMP HTRF FRET, PGE2 co-stimulation; 260,000 compounds, 0.83% hits; induction, % at 25 µM;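 active = compounds whose cAMP rise, as percent of the full-agonist control response, exceeds 60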;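 note: rat C6 glioma line stably carrying human EP2 under a CMV promoter; the protocol text gives 20 µM as final concentration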
NPY Y2 blocker: antagonists of human neuropeptide Y receptor Y2. P49146. 140,000 compounds, 0.99% hits. NPY-Y2 expressing cells, antagonist mode. inhibition, % at 2.7 µM. AID 793
NPY-Y1 antag: NPY-Y1 (human) receptor antagonism; P25929; HEK293-CNG Y1 cells, membrane potential fluorescence; NPY at EC95, then isoproterenol; inhibition, % at 3.6 µM; 200,000 compounds, 1% hits; AID 1040;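 active = inhibition above the campaign mean inhibition of all tested compounds plus 3 SD, cut at about 20% in these data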
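Benchmarks – high control isoproterenol alone, low control NPY with isoproterenol · Material – HEK293 Y1/CNG channel cell line · Times – dye 3 h, compound 60 min room temperature, stimulation 45 min · Probe or stimulus – NPY (25 nM), isoproterenol (1 µM), Ro 20-1724 (25 µM) · Evaluation – % inhibition of NPY effect · Signal – fluorescence, membrane potential probe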
NPY-Y1 ant conf: confirmation of human neuropeptide Y receptor Y1 antagonists | inhibition, % at 3.6 µM | shares compounds with NPY-Y1 antag | HEK293-CNG NPY-Y1, membrane potential fluorescence, cAMP; NPY challenge against isoproterenol-raised cAMP | AID 1254 | 1,200 compounds, 21% hits; in the data active = inhibition above about 20%
NPY2 antag ctr: human NPY-Y2 antagonism in NPY-Y1 counter-screen. inhibition, % at 3.6 µM. 1,200 compounds, 28% hits. HEK293 NPY-Y2 CNG membrane potential fluorescence; cells given NPY, then isoproterenol. shares compounds with NPY-Y1 antag
Numbers stand for hits. Cut-off read from the data, not from the text of the source, unless noted: active = inhibition above about 17%; inactive = the rest.

How did Clc1ccc(-c2csc(=Nc3cccnc3)n2CCCn2ccnc2)cc1Cl do in these assays?
NPY2 pot ag: inactive; PGE2 EP2 inh: inactive; NPY-Y1 PAM-ag: inactive; EP2 mod: inactive; NPY Y2 blocker: inactive; NPY-Y1 antag: 29; NPY-Y1 ant conf: inactive; NPY2 antag ctr: inactive

How did CC(C)c1ccc(-n2c(-c3ccccc3)c[n+]3c2CCc2ccccc2-3)cc1 do in these assays?
NPY2 pot ag: inactive; PGE2 EP2 inh: inactive; NPY-Y1 PAM-ag: inactive; EP2 mod: inactive; NPY-Y1 antag: 116; NPY-Y1 ant conf: 112; NPY2 antag ctr: 77

How did CN(Cc1ccccc1)CC(O)COc1ccc(CNCc2ccc(Cl)s2)cc1 (centres undefined) do in these assays?
NPY2 pot ag: inactive; PGE2 EP2 inh: inactive; NPY-Y1 PAM-ag: inactive; EP2 mod: inactive; NPY-Y1 antag: 29.0; NPY-Y1 ant conf: 20.3; NPY2 antag ctr: 29.7

Results for CCCCCCCCn1c2c(c(=N)c3ccccc31)CCC2 ?
NPY2 pot ag: inactive; PGE2 EP2 inh: inactive; NPY-Y1 PAM-ag: inactive; EP2 mod: inactive; NPY-Y1 antag: 99; NPY-Y1 ant conf: 77; NPY2 antag ctr: 74

What do the screens show for `CCOC(=O)C1=C(N)OC2=C(C(=O)CC(C)(C)C2)C1c1ccc(F)cc1` (centres undefined)?
PGE2 EP2 inh: inactive; EP2 mod: inactive

What do the screens show for `CCCCCCCCCn1c2c(c(=N)c3c1CCC3)CCCC2`?
NPY2 pot ag: inactive; PGE2 EP2 inh: inactive; NPY-Y1 PAM-ag: inactive; EP2 mod: inactive; NPY-Y1 antag: 58; NPY-Y1 ant conf: 102; NPY2 antag ctr: 79

How did C/C(CCN1CCCCc2nc(C)c(C)cc21)=N\O[C@@H](C)CN1CCCCc2nc(C)c(C)cc21 do in these assays?
NPY2 pot ag: inactive; NPY-Y1 PAM-ag: inactive; EP2 mod: inactive; NPY Y2 blocker: inactive; NPY-Y1 antag: inactive

How did O=Cc1cc2ccccc2nc1SCc1ccc(Cl)cc1 do in these assays?
NPY2 pot ag: inactive; PGE2 EP2 inh: inactive; NPY-Y1 PAM-ag: inactive; EP2 mod: inactive; NPY Y2 blocker: inactive; NPY-Y1 antag: 25.9; NPY-Y1 ant conf: inactive; NPY2 antag ctr: inactive

What do the screens show for `CCCN(C#N)c1nc(NCC)nc(NCC)n1`?
PGE2 EP2 inh: inactive; EP2 mod: inactive

What do the screens show for `COc1cccc(-c2ccc(=O)n(CC(=O)Nc3nc(C45CC6CC(CC(C6)C4)C5)cs3)n2)c1`?
PGE2 EP2 inh: inactive; EP2 mod: inactive

What do the screens show for `Cc1cc(C)cc(OCC(=O)NCc2nc(-c3ccccc3)no2)c1`?
NPY2 pot ag: inactive; PGE2 EP2 inh: inactive; NPY-Y1 PAM-ag: inactive; EP2 mod: inactive; NPY Y2 blocker: inactive; NPY-Y1 antag: 29.4; NPY-Y1 ant conf: inactive; NPY2 antag ctr: inactive

How did COc1ccc(/C(C)=C2\SC(=S)N(CCC(=O)O)C2=O)cc1 do in these assays?
NPY2 pot ag: inactive; PGE2 EP2 inh: inactive; NPY-Y1 PAM-ag: inactive; EP2 mod: inactive; NPY Y2 blocker: inactive; NPY-Y1 antag: 23; NPY-Y1 ant conf: inactive; NPY2 antag ctr: inactive

What do the screens show for `CC(C)(C)c1nc2ccccc2c2nnc(SCC(=O)N3CCCCC3)n12`?
PGE2 EP2 inh: inactive; EP2 mod: inactive

How did CC(Nc1nc(N2CCNCC2)nc2ccccc12)c1ccccc1 (centres undefined) do in these assays?
NPY2 pot ag: inactive; PGE2 EP2 inh: inactive; NPY-Y1 PAM-ag: inactive; EP2 mod: inactive; NPY-Y1 antag: 25; NPY-Y1 ant conf: 28; NPY2 antag ctr: 35

How did CN(C)CCC(=O)N1c2ccccc2Sc2ccc(Cl)cc21 do in these assays?
NPY2 pot ag: inactive; PGE2 EP2 inh: inactive; NPY-Y1 PAM-ag: inactive; EP2 mod: inactive; NPY-Y1 antag: inactive

How did O=Cc1cn(-c2ccccc2)nc1-c1cc2cc(O)ccc2oc1=O do in these assays?
NPY2 pot ag: inactive; PGE2 EP2 inh: inactive; NPY-Y1 PAM-ag: inactive; EP2 mod: inactive; NPY Y2 blocker: inactive; NPY-Y1 antag: 22; NPY-Y1 ant conf: inactive; NPY2 antag ctr: inactive

Results for COc1cc2c3cc1Oc1cc(ccc1O)C[C@@H]1c4c(cc(OC)c(O)c4Oc4ccc(cc4)C[C@@H]3N(C)CC2)CC[N+]1(C)C ?
PGE2 EP2 inh: inactive; EP2 mod: inactive

What do the screens show for `OC1(c2ccccc2F)CCN(Cc2ccccc2N2CCCC2)CC1`?
PGE2 EP2 inh: inactive; EP2 mod: inactive

What do the screens show for `Cc1ccc(C(C)C)c(OCc2nn(CC(=O)c3ccc(Cl)cc3)c3[n+]2CCCCC3)c1`?
NPY2 pot ag: inactive; PGE2 EP2 inh: inactive; NPY-Y1 PAM-ag: inactive; EP2 mod: inactive; NPY-Y1 antag: 35; NPY-Y1 ant conf: inactive; NPY2 antag ctr: 18

How did CCOC(=O)c1c(CSc2ccc(C)cc2)n(C)c2cc(Br)c(O)c(CN(C)C)c12 do in these assays?
NPY2 pot ag: inactive; PGE2 EP2 inh: inactive; NPY-Y1 PAM-ag: inactive; EP2 mod: inactive; NPY-Y1 antag: 75; NPY-Y1 ant conf: 60; NPY2 antag ctr: 72

What do the screens show for `CC(C)COCC(CN(Cc1ccccc1)c1ccccc1)N1CCCC1` (centres undefined)?
NPY2 pot ag: inactive; PGE2 EP2 inh: inactive; NPY-Y1 PAM-ag: inactive; EP2 mod: inactive; NPY-Y1 antag: 31; NPY-Y1 ant conf: inactive; NPY2 antag ctr: inactive

What do the screens show for `CCN(CC)S(=O)(=O)c1cccc(NC(=O)c2ccc(C#N)cc2)c1`?
NPY2 pot ag: inactive; PGE2 EP2 inh: inactive; NPY-Y1 PAM-ag: inactive; EP2 mod: inactive; NPY-Y1 antag: 22; NPY-Y1 ant conf: inactive; NPY2 antag ctr: inactive

Results for CCn1nc(CC(=O)N2C3CCC2CC(c2ccc(F)cc2)C3)c2ccccc2c1=O (centres undefined) ?
EP2 mod: inactive

How did Cc1cc(C)nc(NCC(O)COc2ccccc2C)n1 (centres undefined) do in these assays?
NPY2 pot ag: inactive; PGE2 EP2 inh: inactive; NPY-Y1 PAM-ag: inactive; EP2 mod: inactive; NPY Y2 blocker: inactive; NPY-Y1 antag: inactive

How did CCc1nnc(NC(=O)c2ccc(S(=O)(=O)N3CCCCCC3)cc2)s1 do in these assays?
NPY2 pot ag: inactive; PGE2 EP2 inh: inactive; NPY-Y1 PAM-ag: inactive; EP2 mod: inactive; NPY Y2 blocker: inactive; NPY-Y1 antag: 61.4; NPY-Y1 ant conf: inactive; NPY2 antag ctr: inactive

What do the screens show for `CCn1c2c(c(=N)c3c1CCC3)CCCC2`?
NPY2 pot ag: inactive; PGE2 EP2 inh: inactive; NPY-Y1 PAM-ag: inactive; EP2 mod: inactive

Results for CCOC(=O)c1c(C)n(-c2ccc(C)cc2)c2ccc(O)c(CN(C)C)c12 ?
NPY2 pot ag: inactive; PGE2 EP2 inh: inactive; NPY-Y1 PAM-ag: inactive; EP2 mod: inactive; NPY-Y1 antag: 51; NPY-Y1 ant conf: 52; NPY2 antag ctr: 55
